Our source for the MIC values is ChEMBL document CHEMBL1145490, “Beta-lactam resistance in Haemophilus parasuis Is mediated by plasmid pB1000 bearing blaROB-1” (2007).

Molecules are shown by their SMILES. ≈ marks a conversion by molar mass, not a printed value.

Common to all, as to type: functional
Test [1] deals with Haemophilus parasuis. The test can be described thus: Antimicrobial activity against Haemophilus parasuis BB 1022. The following applies: Glaesserella parasuis. A digest of the protocol: (§1)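 H. parasuis isolates grown on chocolate agar and in Haemophilus test medium broth at 37°C under microaerophilic conditions (5% CO2). Susceptibility was profiled by disk diffusion and broth microdilution in Haemophilus test medium for fastidious bacteria, following a previously described method.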

Test [2] relates to Haemophilus parasuis. The test can be described thus: Antimicrobial activity against Haemophilus parasuis BB 1024. To be noted: Glaesserella parasuis. A digest of the protocol: as §1
Test [3] deals with Haemophilus parasuis. The test can be described thus: Antimicrobial activity against Haemophilus parasuis BB 1021. The following applies: Glaesserella parasuis. A digest of the protocol: as §1
Test [4] deals with Haemophilus parasuis. The test can be described thus: Antimicrobial activity against Haemophilus parasuis ATCC 19417. To be noted: Glaesserella parasuis. A digest of the protocol:
as §1

Test [5] concerns Haemophilus parasuis. The test can be described thus: Antimicrobial activity against Haemophilus parasuis BB 1019. To be noted: Glaesserella parasuis. A digest of the protocol:
as §1

For test [6], the system named is Haemophilus parasuis. The test can be described thus: Antimicrobial activity against Haemophilus parasuis BB 1025. To be noted: Glaesserella parasuis. A digest of the protocol:
as §1

Test [7] concerns Haemophilus parasuis. The test can be described thus: Antimicrobial activity against Haemophilus parasuis BB 1023. The following applies: Glaesserella parasuis. A digest of the protocol: as §1
The subject of test [8] is Escherichia coli. The test can be described thus: Antimicrobial activity against Escherichia coli.
Test [9] relates to Haemophilus parasuis. The test can be described thus: Antimicrobial activity against Haemophilus parasuis BB 1020. The following applies: Glaesserella parasuis. A digest of the protocol: as §1
Test [10] relates to Escherichia coli. The test can be described thus: Antimicrobial activity against Escherichia coli pB1000 expressing ROB1 beta lactamase.
Test [11] concerns Haemophilus parasuis. The test can be described thus: Antimicrobial activity against Haemophilus parasuis BB 1026. The following applies: Glaesserella parasuis. A digest of the protocol: as §1
In test [12] the test system is Haemophilus parasuis. The test can be described thus: Antimicrobial activity against Haemophilus parasuis BB 1018. To be noted: Glaesserella parasuis. A digest of the protocol: as §1

As a reminder, the MIC is the lowest concentration that inhibits growth of the organism. Higher therefore signals a need for much substance. For the compound `Cc1onc(-c2ccccc2)c1C(=O)N[C@@H]1C(=O)N2[C@@H]1SC(C)(C)[C@@H]2C(=O)O` [OXACILLIN], the minimum inhibitory concentration (MIC) against Haemophilus parasuis [1], with Haemophilus parasuis [2], in the test on Haemophilus parasuis [3], against Haemophilus parasuis [4], with Haemophilus parasuis [5] and in the test on Haemophilus parasuis [6] was ≤ 0.25 mg/L throughout. The minimal inhibitory concentration (MIC) was ≤ 0.25 mg/L against Haemophilus parasuis [7]; > 4 mg/L with Escherichia coli [8]; ≤ 0.25 mg/L against Haemophilus parasuis [9]; > 4 mg/L against Escherichia coli [10]; ≤ 0.25 mg/L against Haemophilus parasuis [11]; ≤ 0.25 mg/L in the test with Haemophilus parasuis [12].
In the case of `CO/N=C(\C(=O)N[C@@H]1C(=O)N2C(C(=O)O)=C(COC(C)=O)CS[C@H]12)c1csc(N)n1` [CEFOTAXIME], the minimum inhibitory concentration (MIC) in the test on Haemophilus parasuis [1] is 0.06 mg/L (≈ 0.132 µM); in the test on Haemophilus parasuis [2], 0.06 mg/L (≈ 0.132 µM); against Haemophilus parasuis [3], 0.06 mg/L (≈ 0.132 µM); with Haemophilus parasuis [4], ≤ 0.03 mg/L; in the test on Haemophilus parasuis [5], 0.06 mg/L (≈ 0.132 µM); with Haemophilus parasuis [6], 0.06 mg/L (≈ 0.132 µM). Further, the minimum inhibitory concentration (MIC) with Haemophilus parasuis [7] was 0.12 mg/L (≈ 0.263 µM); against Escherichia coli [8], 0.06 mg/L (≈ 0.132 µM); against Haemophilus parasuis [9] it was ≤ 0.03 mg/L; in the test with Escherichia coli [10], 0.06 mg/L (≈ 0.132 µM); with Haemophilus parasuis [11], ≤ 0.03 mg/L; in the test on Haemophilus parasuis [12], 0.06 mg/L (≈ 0.132 µM).
Take `N[C@@H](C(=O)N[C@@H]1C(=O)N2C(C(=O)O)=C(Cl)CS[C@H]12)c1ccccc1` [CEFACLOR ANHYDROUS]: the minimum inhibitory concentration (MIC) in the test on Haemophilus parasuis [1] was > 16 mg/L; with Haemophilus parasuis [2], > 16 mg/L; in the test with Haemophilus parasuis [3], > 16 mg/L; with Haemophilus parasuis [4] it was ≤ 1 mg/L; in the test on Haemophilus parasuis [5], > 16 mg/L; with Haemophilus parasuis [6] it was > 16 mg/L. In addition, the MIC against Haemophilus parasuis [7] was > 16 mg/L; against Escherichia coli [8] it was 8 mg/L (≈ 21.8 µM); against Haemophilus parasuis [9], > 16 mg/L; against Escherichia coli [10] it was 128 mg/L (≈ 348 µM); against Haemophilus parasuis [11], ≤ 1 mg/L; with Haemophilus parasuis [12], > 16 mg/L.
On to `CC1(C)S[C@@H]2[C@H](NC(=O)[C@H](N)c3ccc(O)cc3)C(=O)N2[C@H]1C(=O)O` [AMOXICILLIN], for which the minimum inhibitory concentration (MIC) in the test on Haemophilus parasuis [1] is > 256 mg/L; in the test on Haemophilus parasuis [2], > 256 mg/L; in the test on Haemophilus parasuis [3] it was > 256 mg/L; in the test on Haemophilus parasuis [4], ≤ 2 mg/L; against Haemophilus parasuis [5] it was > 256 mg/L; in the test on Haemophilus parasuis [6] it was > 256 mg/L. The minimal inhibitory concentration (MIC) against Haemophilus parasuis [7] was > 256 mg/L; in the test with Escherichia coli [8], 4 mg/L (≈ 10.9 µM); in the test with Haemophilus parasuis [9], > 256 mg/L; with Escherichia coli [10] it was > 256 mg/L; in the test with Haemophilus parasuis [11], ≤ 2 mg/L; in the test on Haemophilus parasuis [12] it was > 256 mg/L.
